Each structure is given as a SMILES string.

The species named for one series is Gallus gallus. Description: Antiangiogenic activity in chicken embryo chorioallantoic membrane model assessed as inhibition of FGF-induced angiogenesis at 1 uM treated 1 hr after FGF challenge measured after 48 hrs relative to control. The format is functional, tissue-based. A digest of the protocol:
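Live chick chorioallantoic membrane was exposed to FGF with or without test agent, with PBS as a control. New vessel formation was scored as branch points and reported as mean ± SEM, n = 8. Percent inhibition was calculated against the FGF control.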

The species entered for the next series is Mus musculus. Description: Antiangiogenic activity in […] mouse assessed as inhibition of FGF-induced angiogenesis at 10 ug/Matrigel plug measured after 15 days of Matrigel injection using […] reagent staining by ELISA. The format is functional. The conditions noted are these: in the assay text read “after 14 days” for “after 15 days”. In outline: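 Mice housed 4 per cage at 20–24 °C, 60–70% humidity, 12 h light/dark, food and water ad libitum, with 5 days' acclimation. Matrigel thawed overnight at 4 °C, kept on ice, injected subcutaneously with FGF. Dissected plugs were stripped of peritoneum, homogenized in ddH₂O for 5–10 min, and spun at 4000 rpm for 10 min. Supernatant was mixed with Drabkin's reagent for 15–30 min at room temperature for hemoglobin measurement.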

Series [1] in a line: Dissociation constant, pKa of the compound. The format is physicochemical.

For the molecule `CC(C)[Si](OC(=O)Cc1cc(I)c(Oc2cc(I)c(OCC3CO3)c(I)c2)c(I)c1)(C(C)C)C(C)C` (configuration not stated), in the series listed under Gallus gallus, the inhibition (usually the share of the control response that was lost under treatment) is 96%. Also, the “inhibition (INH)” value in the series listed under Mus musculus is 100%.
As for `O=C(Cc1cc(I)c(Oc2cc(I)c(OCC3CO3)c(I)c2)c(I)c1)N1CCCCC1` (configuration not stated), in the series filed under Gallus gallus, the inhibition came out at 44%. In addition, the “inhibition (INH)” value in the series listed under Mus musculus turned out to be 80%.
In the same order, the values of `O=C(O)Cc1cc(I)c(Oc2cc(I)c(OCC3CO3)c(I)c2)c(I)c1` (configuration not stated) are 62% and 100%.
In the same order, the values of `O=C(Cc1cc(I)c(Oc2cc(I)c(O)c(I)c2)c(I)c1)N1CCCCC1` are 15% and 104%.
For `O=C(Cc1cc(I)c(Oc2cc(I)c(OCC3CO3)c(I)c2)c(I)c1)OCC1CO1` (configuration not stated), in that order: 31% and 100%.
Take `O=C(O)Cc1cc(I)c(Oc2cc(I)c(O)c(I)c2)c(I)c1` [TETRAC]: in the series listed under Gallus gallus, the inhibition was 85%. Moreover, the “inhibition (INH)” value in the series listed under Mus musculus was 90%. For the same molecule, the pKa (as a rule, the negative logarithm of the acid dissociation constant) in series [1] amounted to 4.3.
As to `CC(C)(C)OC(=O)Cc1cc(I)c(Oc2cc(I)c(O)c(I)c2)c(I)c1`, the inhibition in the series filed under Gallus gallus is 88%. Also, the “inhibition (INH)” value in the series listed under Mus musculus worked out at 95%.
Consider `CC(C)[Si](OC(=O)Cc1cc(I)c(Oc2cc(I)c(O)c(I)c2)c(I)c1)(C(C)C)C(C)C`, for which, in the series filed under Gallus gallus, the inhibition came to 75%. The “inhibition (INH)” value in the series listed under Mus musculus was 104%.

The values above are taken from ChEMBL document CHEMBL1158426, “Semisynthesis and pharmacological activities of Tetrac analogs: angiogenesis modulators” (Bioorg Med Chem Lett, 2009).
